Only a selection was taken, and hits are over-represented in it overall.
KDM4C inh = inhibitors of GASC-1 (KDM4C) histone demethylase, primary screen, biochemical, single concentration HTS. Lysine-specific demethylase 4C (Homo sapiens), Q9H3R0. GST-KDM4C 2-372, H3K9me3 peptide, LANCE TR-FRET. inhibition, % at 12.5 µM. actives 0.15% (n = 96,000);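 active = mean replicate inhibition above about 25%, with at least 55% of replicates also reaching it, limit read from the data, passing the limit was not always enough; inconclusive = only one of those two conditions met; inactive = neither condition met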
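Material: N-terminal GST-fused human GASC-1 (KDM4C) fragment, residues 2-372. Input: 10 nM enzyme. Incubation: enzyme reaction 30 min, then detection 60 min, both room temperature. Doses: one test concentration per compound. Read-out basis: inhibition from TR-FRET ratio decrease. Detection: LANCE TR-FRET, excitation 340 nm, emissions 618 and 671 nm.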
IDH1 mut inh = inhibitors of IDH1 R132H reductase, primary screen, biochemical, plate reader, single point | Isocitrate dehydrogenase [NADP] cytoplasmic (Homo sapiens), O75874 | diaphorase/resazurin fluorescence, 60 min | inhibition, % at 10 µM | actives 0.18% (n = 70,000) | AID 624101, 2012; in the data active = inhibition above about 34%; inconclusive = no clear call, values can overlap the other calls; inactive = below about 11%;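 also: 0% = DMSO and 100% = no enzyme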
Target sequence (O75874 whole entry R132H): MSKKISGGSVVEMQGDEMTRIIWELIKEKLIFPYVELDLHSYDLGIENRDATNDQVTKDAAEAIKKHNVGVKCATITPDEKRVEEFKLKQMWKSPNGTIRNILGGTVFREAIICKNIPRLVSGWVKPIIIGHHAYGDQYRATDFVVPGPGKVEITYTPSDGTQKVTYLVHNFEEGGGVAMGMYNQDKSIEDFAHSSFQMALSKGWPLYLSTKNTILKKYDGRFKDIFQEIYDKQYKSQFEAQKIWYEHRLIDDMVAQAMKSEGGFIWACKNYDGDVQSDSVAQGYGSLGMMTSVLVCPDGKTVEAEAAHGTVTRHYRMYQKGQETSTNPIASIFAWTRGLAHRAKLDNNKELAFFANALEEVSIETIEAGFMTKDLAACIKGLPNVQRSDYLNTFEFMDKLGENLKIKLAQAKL
T cruzi growth-1 = T. cruzi intracellular proliferation inhibitors, primary screen, cell-based, beta-gal Tulahuen parasites, NIH3T3 host, luminescence. T. cruzi beta-gal in NIH3T3, GalScreen luminescence, 90 h. actives 5.9% (n = 77,000). inhibition, % at 8.34 µM;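 active = mean inhibition above about 93%, with at least 55% of replicates each passing it, limit read from the data, passing the limit was not always enough; inconclusive = only one of those two conditions holds; inactive = neither condition holds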
T cruzi growth-2 = T. cruzi intracellular proliferation inhibitors, confirmation, cell-based, NIH3T3 host, beta-gal parasite, luminescence, cherry-pick | actives 72% (n = 5,600) | inhibition, % at 8.35 µM | T. cruzi beta-gal in NIH3T3, GalScreen luminescence, 90 h | shares compounds with T cruzi growth-1;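 active = mean replicate inhibition above about 95% and at least 55% of replicates individually reaching it, limit read from the data; inconclusive = only one of the two criteria is met; inactive = neither criterion is met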
T cruzi growth-3 = inhibitors of intracellular T. cruzi replication, confirmation, NIH3T3 host cells, beta-gal parasites, cherry-pick, set 2; shares compounds with T cruzi growth-1; T. cruzi beta-gal in NIH3T3, GalScreen luminescence, 90 h; inhibition, % at 2.09 µM; actives 21% (n = 5,600);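 active = mean inhibition above about 95%, with at least 55% of replicates also reaching it, limit read from the data; inconclusive = meets just one of the two conditions; inactive = meets neither condition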;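 also: plate controls were neutral control median for no effect and positive control median for full effect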
3T3 cytotox = cytotoxicity in mouse NIH/3T3 fibroblasts, confirmation, cytotoxicity control for T. cruzi proliferation inhibitor project, cell-based, cherry-pick, single point; shares compounds with T cruzi growth-1; NIH/3T3 viability, CellTiter-Glo ATP luminescence, 90 h; cytotoxicity (signal decrease), % at 8.35 µM; actives 14% (n = 5,600);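 active = mean signal decrease across replicates above about 35% based on untreated-well scatter, with enough replicates individually passing, limit read from the data; inconclusive = no rule stated though some were filed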;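 also: 0% = median of neutral control wells and 100% = median of positive control wells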
3T3 cytotox 2 = NIH/3T3 fibroblast cytotoxicity, confirmation, cytotoxicity control, cell-based, cherry-pick, single point, set 2; inhibition, % at 24.9 µM; actives 56% (n = 5,600); NIH/3T3 viability, CellTiter-Glo ATP luminescence, 90 h; shares compounds with T cruzi growth-1;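 active = mean loss of cell viability signal at or above a set limit, and enough replicates individually reaching it; inconclusive = meets only the mean limit or only the replicate share; inactive = meets neither condition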;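 also: 0% = median of neutral control wells and 100% = median of positive control wells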
* hit, by the source's call; ? = inconclusive; / = no result shown.

SMILES	KDM4C inh	IDH1 mut inh	T cruzi growth-1	T cruzi growth-2	T cruzi growth-3	3T3 cytotox	3T3 cytotox 2
C[C@H]1CN([C@@H](C)CO)C(=O)c2cccc(NC(=O)Nc3cccc4ccccc34)c2O[C@H]1CN(C)C(=O)Nc1ccc(C(F)(F)F)cc1	-3.8	1.2	/	/	/	/	/
C[C@@H]1CN([C@@H](C)CO)C(=O)c2cccc(NS(=O)(=O)c3cccs3)c2O[C@@H]1CN(C)C(=O)NC1CCCCC1	0.3	1.9	28.0	/	/	/	/
CN(C)CC(=O)N1[C@@H](C#N)[C@@H](c2ccc(C#CC3CCCC3)cc2)[C@@H]1CO	0.0	/	92.5	/	/	/	/
C/C=C/c1ccc([C@@H]2[C@@H](CNC(=O)CC3CC3)N(C(C)=O)[C@H]2CO)cc1	-1.2	/	26.9	/	/	/	/
COc1ccc(S(=O)(=O)N(C)C[C@H]2Oc3cc(C#CC4CC4)ccc3S(=O)(=O)N([C@@H](C)CO)C[C@H]2C)cc1	-0.8	/	109.8*	109.4*	?	-7.7	57.3*
C[C@@H]1CN([C@@H](C)CO)C(=O)c2cc(NS(=O)(=O)c3ccc(F)cc3)ccc2O[C@@H]1CN(C)S(=O)(=O)c1ccc(Cl)cc1	-0.6	0.4	92.2*	109.7*	48.9	22.5	46.4*
N#C[C@@H]1[C@@H](c2ccc(C#Cc3cccnc3)cc2)[C@@H](CO)N1C(=O)C1CCCCC1	-3.7	/	102.6*	68.3	23.2	-10.2	21.6
Cc1ccc(S(=O)(=O)N(C)C[C@H]2OCCCC[C@@H](C)Oc3ccc(NC(=O)C4CCCCC4)cc3C(=O)N([C@H](C)CO)C[C@@H]2C)cc1	1.9	/	0.1	/	/	/	/
Cc1ccc(S(=O)(=O)N(C)C[C@H]2OCCCC[C@H](C)Oc3ccc(NC(=O)NC4CCCCC4)cc3C(=O)N([C@H](C)CO)C[C@@H]2C)cc1	1.1	0.8	112.0*	108.8*	30.0	-2.9	4.9
O=C(CSc1nnc(C2COc3ccccc3O2)n1-c1ccccc1)c1ccc([N+](=O)[O-])cc1 (stereo not given)	/	-0.3	/	/	/	/	/
C[C@H](CO)N1C[C@H](C)[C@@H](CN(C)Cc2cccnc2)OCc2ccccc2-c2c(n(C)c3ccccc23)C1=O	1.8	/	?	75.3	44.5	16.1	24.8
C[C@H](O)C#Cc1ccc2c(c1)O[C@@H](CN(C)Cc1ccncc1)[C@@H](C)CN([C@H](C)CO)S2(=O)=O	-0.2	/	89.9	/	/	/	/
C[C@H](CO)N1C[C@H](C)[C@@H](CN(C)Cc2ccccn2)Oc2cc(-c3ccncc3)ccc2S1(=O)=O	2.5	0.2	109.2*	98.7*	105.5*	55.3*	88.2*
O=C(CCN1CCCCC1)N[C@@H]1CC[C@H](CCn2cc(-c3ccc(F)cc3)nn2)O[C@@H]1CO	-0.9	0.0	5.9	/	/	/	/
C[C@H](CO)N1C[C@H](C)[C@@H](CN(C)S(=O)(=O)c2cccs2)OCCCC[C@H](C)Oc2ccc(NC(=O)Nc3ccc(C(F)(F)F)cc3)cc2C1=O	0.5	-0.6	96.9*	102.0*	117.0*	33.2	26.2*
C/C=C/c1ccc([C@@H]2[C@@H](CO)N(C(C)=O)[C@H]2CN(CCC)C(C)=O)cc1	-1.4	/	-27.4	/	/	/	/
O=C(C[C@@H]1C=C[C@H](NC(=O)CC2CC2)[C@@H](CO)O1)NCc1ccc(Cl)cc1	0.4	0.3	23.1	/	/	/	/
CN1C[C@H]2[C@@H](c3ccccc31)[C@@H](CO)N2C(=O)C1CC1	0.6	/	24.0	/	/	/	/
O=C(C[C@H]1CC[C@H]2[C@@H](COC[C@H](O)CN2Cc2ccccc2)O1)NCc1ccccc1Cl	-0.2	/	34.6	/	/	/	/
CSc1cccc(NC(=O)CN(C)S(=O)(=O)c2ccc3ccccc3c2)c1	/	-0.4	/	/	/	/	/
CN(C)CCCNC(=O)C[C@H]1CC[C@@H]2[C@H](COC[C@H](O)CN2CC2CCCC2)O1	1.9	/	?	69.9	17.3	-2.6	17.4
O=C(CCCCCC(=O)N/N=C/C=C/c1ccccc1)NO	/	0.3	/	/	/	/	/
CCC(=O)N(C)C[C@H]1Oc2cc(C#CCC3CCCC3)ccc2S(=O)(=O)N([C@@H](C)CO)C[C@H]1C	-0.7	0.0	119.3*	98.3*	89.0	27.3	104.9*
O=C(C[C@@H]1CC[C@@H]2[C@H](COC[C@H](O)CN2Cc2cc(F)ccc2F)O1)NCc1ccc(Cl)cc1	-5.0	/	72.2	/	/	/	/
CC1C=NC(S(=O)(=O)N2CC[C@@H]3[C@@H](CO)N(C)c4ccc(-c5cccc(F)c5)cc4[C@@H]32)=N1 (stereo not given in full)	0.7	/	102.5*	103.9*	85.8	18.7	-6.9
SMILES	KDM4C inh	IDH1 mut inh	T cruzi growth-1	T cruzi growth-2	T cruzi growth-3	3T3 cytotox	3T3 cytotox 2
COc1ccc(NC(=O)Nc2ccc3c(c2)[C@@H]2C[C@@H](CC(=O)NCCc4ccccc4)O[C@@H](CO)[C@@H]2O3)cc1	-5.0	0.5	179.2*	110.9*	104.8*	5.9	3.6
C[C@@H]1CN([C@H](C)CO)S(=O)(=O)c2ccc(-c3ccc(F)cc3)cc2O[C@@H]1CN(C)C(=O)Nc1ccccc1F	-2.4	/	110.4*	109.9*	49.7	28.3	37.4*
COc1cccc(NC(=O)N(C)C[C@H]2Oc3cc(C#Cc4ccc(F)cc4)ccc3S(=O)(=O)N([C@H](C)CO)C[C@H]2C)c1	-2.9	-1.9	81.4	/	/	/	/
CC(C)C#Cc1ccc2c(c1)O[C@@H](CN(C)CC1CCOCC1)[C@H](C)CN([C@@H](C)CO)S2(=O)=O	0.7	0.3	86.3	/	/	/	/
O=C(Nc1cc(F)ccc1F)N1CCCCN2[C@@H](CO)[C@H](c3ccc(-c4cccnc4)cc3)[C@@H]2C1	1.1	/	?	97.3*	33.7	0.3	14.4
Cc1ccccc1-c1ccc([C@H]2[C@@H](CO)N3CCCCN(C(=O)CN4CCOCC4)C[C@@H]23)cc1	0.0	/	?	83.5	58.9	28.8	28.9
C[C@H](CO)N1C[C@H](C)[C@@H](CN(C)Cc2ccccc2)Oc2cc(-c3ccncc3)ccc2S1(=O)=O	4.7	/	117.4*	99.1*	103.1*	71.0*	75.9*
C[C@@H]1CCCCO[C@@H](CN(C)C(=O)Nc2ccc3c(c2)OCO3)[C@@H](C)CN([C@H](C)CO)C(=O)c2cc(NC(=O)Nc3ccc(C(F)(F)F)cc3)ccc2O1	2.3	-0.8	86.3	/	/	/	/
C[C@H]1CN([C@@H](C)CO)C(=O)c2cc(NC(=O)c3ccncc3)ccc2O[C@@H]1CN(C)Cc1ccc(C(F)(F)F)cc1	-0.3	1.7	74.9	/	/	/	/
COc1ccccc1CNC(=O)C[C@@H]1C[C@@H]2c3cc(NC(=O)C4CCC4)ccc3O[C@@H]2[C@H](CO)O1	0.7	0.3	48.5	/	/	/	/
CC(C)CC#Cc1ccc2c(c1)O[C@H](CN(C)Cc1ccc(F)cc1)[C@H](C)CN([C@@H](C)CO)S2(=O)=O	/	-0.1	83.7	/	/	/	/

Screens deposited in PubChem BioAssay by Broad Institute.
